Calls of active or inactive are those of the source. The rule behind the calls is not given here.
Assays:
[1] = Therapeutic index, ratio of TD50 for human HG23 cells to ED50 for Norovirus infected in HG23 cells; format: cell-based; settings: for Ratio TD50/ED50: hg23; for selectivity ratio: HG23 cells, read-out: Ratio TD50/ED50
How it was run: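 TD50 in HG23 replicon cells was measured with a cell cytotoxicity assay kit after 48 h of treatment. […] The index is TD50 divided by ED50.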

Norovirus [2] = assay: Antiviral activity against Norovirus infected in HG23 cells assessed as inhibition of viral replication at 24 hrs by qRT-PCR analysis; format: functional; settings: read-out: ED50 (the source's name)
How it was run: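 Norwalk virus replicon-bearing HG23 cells were treated with compound, and NV genome levels were quantified by qRT-PCR at 24 h post-treatment. ED50 was derived from the reduction in genome levels. Values are the average of two independent experiments ± standard deviation.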

[3] = Cytotoxicity against human HG23 cells at 48 hrs; format: cell-based; settings: for CC50: hg23, 48 h, 48 h, read-out: TD50 (the source's name); for CC50 at 48 h: HG23 cells, read-out: TD50
How it was run: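 Norwalk virus replicon-harboring HG23 cells were treated with compound for 48 h, then assayed with a commercial cell cytotoxicity kit. The median toxic dose (TD50) was calculated from this read-out. Values are the average of two independent experiments ± standard deviation.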

Norovirus [4] = assay: Inhibition of Norovirus 3C protease

| SMILES | inhibition (Norovirus [4]) | EC50 (Norovirus [2]; Norovirus, HG23, 24 h) | further results |
| --- | --- | --- | --- |
| CN(CC(=O)NCCN1CCOCC1)S(=O)(=O)NCc1cccc(Oc2ccccc2)c1.Cl |  |  | Ratio TD50/ED50 [1]: 24; EC50 (Norovirus [2]): 10.1 µM; CC50 [3]: 235 µM |
| CN(CC(=O)NCCN1CCOCC1)S(=O)(=O)NCc1cccc(Oc2ccccc2)c1 [listing 1 of 2 here] | inactive |  |  |
| Cl.O=C(CNS(=O)(=O)NCc1cccc(Oc2ccccc2)c1)N1CCN(Cc2ccccc2)CC1 |  |  | Ratio TD50/ED50 [1]: 21; EC50 (Norovirus [2]): 5.7 µM; CC50 [3]: 120 µM |
| O=C(CNS(=O)(=O)NCc1cccc(Oc2ccccc2)c1)NCCc1ccccc1 | inactive | > 10 µM |  |
| CC(NS(=O)(=O)NCc1cccc(Oc2ccccc2)c1)C(=O)NCCN1CCOCC1 (racemic; 6b) [listing 1 of 2 here] |  | > 10 µM |  |
| O=C(CNS(=O)(=O)NCc1cccc(Oc2ccccc2)c1)NCCN1CCOCC1 [listing 1 of 3 here] |  | 8.5 µM | CC50 at 48 h [3]: 165 µM |
| O=C(CN(Cc1ccccc1)S(=O)(=O)NCc1cccc(Oc2ccccc2)c1)NCCN1CCOCC1 [listing 1 of 3 here] |  | 3.8 µM | CC50 at 48 h [3]: 45 µM |
| COC(=O)C1CCC(NC(=O)CNS(=O)(=O)NCc2cccc(Oc3ccccc3)c2)CC1 (configuration not stated) | inactive | > 10 µM | CC50 at 48 h [3]: 75 µM |
| CSCCC(NS(=O)(=O)NCc1cccc(Oc2ccccc2)c1)C(=O)NCCN1CCOCC1 (racemic; 7d) | inactive |  |  |
| O=C(CNS(=O)(=O)NCc1cccc(Oc2ccccc2)c1)N1CCN(Cc2ccccc2)CC1 [listing 1 of 2 here] | inactive |  |  |
| O=C(CNS(=O)(=O)NCc1cccc(Oc2ccccc2)c1)NCc1ccccc1 | inactive | 8.1 µM | CC50 at 48 h [3]: 47 µM |
| CCCC(NS(=O)(=O)NCc1cccc(Oc2ccccc2)c1)C(=O)NCCN1CCOCC1 (racemic) | inactive | > 10 µM |  |
| O=C(CNS(=O)(=O)NCc1cccc(Oc2ccccc2)c1)NC1CCC(C(=O)O)CC1 (configuration not stated) | inactive | > 10 µM |  |
| O=C(CN(Cc1ccccc1)S(=O)(=O)NCc1cccc(Oc2ccccc2)c1)NCCN1CCOCC1 [listing 2 of 3 here] | inactive |  |  |
| CC(NS(=O)(=O)NCc1cccc(Oc2ccccc2)c1)C(=O)NCCN1CCOCC1 (racemic; 7b) | inactive |  |  |
| O=S1(=O)NCCN1Cc1cccc(Oc2ccccc2)c1 |  | 4.1 µM |  |

| SMILES | inhibition (Norovirus [4]) | EC50 (Norovirus [2]; Norovirus, HG23, 24 h) | further results |
| --- | --- | --- | --- |
| O=C(CN(Cc1ccccc1)S(=O)(=O)NCc1cccc(Oc2ccccc2)c1)NCCN1CCOCC1 [listing 3 of 3 here] |  |  | EC50 (Norovirus [2]): 3.9 µM; CC50 [3]: 55 µM |
| CSCCC(NS(=O)(=O)NCc1cccc(Oc2ccccc2)c1)C(=O)NCCN1CCOCC1 (racemic; 6d) [listing 1 of 2 here] | inactive |  |  |
| COC(=O)C1CCN(C(=O)CNS(=O)(=O)NCc2cccc(Oc3ccccc3)c2)CC1 | inactive | > 10 µM |  |
| COC(=O)CNS(=O)(=O)NCc1cccc(Oc2ccccc2)c1 | inactive | > 10 µM |  |
| O=C(CNS(=O)(=O)NCc1cccc(Oc2ccccc2)c1)NCc1ccco1 | inactive | > 10 µM |  |
| CCOC(=O)N1CCN(C(=O)CNS(=O)(=O)NCc2cccc(Oc3ccccc3)c2)CC1 | inactive | 8.2 µM | CC50 at 48 h [3]: 130 µM |
| CC(NS(=O)(=O)NCc1cccc(Oc2ccccc2)c1)C(=O)NCCN1CCOCC1 (racemic; 6b) [listing 2 of 2 here] | inactive |  |  |
| CSCCC(NS(=O)(=O)NCc1cccc(Oc2ccccc2)c1)C(=O)NCCN1CCOCC1 (racemic; 6d) [listing 2 of 2 here] |  | 4.5 µM | selectivity ratio [1]: > 27; CC50 at 48 h [3]: 124 µM |
| O=C(CNS(=O)(=O)NCc1cccc(Oc2ccccc2)c1)N1CCN(Cc2ccccc2)CC1 [listing 2 of 2 here] |  | 5.5 µM | selectivity ratio [1]: 26; CC50 at 48 h [3]: 145 µM |
| O=C(CNS(=O)(=O)NCc1cccc(Oc2ccccc2)c1)NCCN1CCOCC1 [listing 2 of 3 here] | inactive |  |  |
| O=S1(=O)N(CCN2CCOCC2)CCN1Cc1cccc(Oc2ccccc2)c1 |  | 4.2 µM | CC50 at 48 h [3]: 51 µM |
| CSCCC(NS(=O)(=O)NCc1cccc(Oc2ccccc2)c1)C(=O)NCCN1CCOCC1.Cl (racemic; 7d) |  |  | Ratio TD50/ED50 [1]: 54; CC50 [3]: 230 µM |
| O=C(O)C1CCN(C(=O)CNS(=O)(=O)NCc2cccc(Oc3ccccc3)c2)CC1 | inactive | > 10 µM |  |
| CN(CC(=O)NCCN1CCOCC1)S(=O)(=O)NCc1cccc(Oc2ccccc2)c1 [listing 2 of 2 here] |  | 5.2 µM | Ratio TD50/ED50 [1]: 63; CC50 at 48 h [3]: 320 µM |
| O=C(CNS(=O)(=O)NCc1cccc(Oc2ccccc2)c1)NCCN1CCOCC1 [listing 3 of 3 here] |  |  | selectivity ratio [1]: 65; EC50 (Norovirus [2]): 5.1 µM; CC50 [3]: 330 µM |
| O=C(O)CCCCN1CCN(Cc2cccc(Oc3ccccc3)c2)S1(=O)=O |  | 6.1 µM |  |
